From ChEMBL document CHEMBL5143731, “N-Acylamino Saccharin as an Emerging Cysteine-Directed Covalent Warhead and Its Application in the Identification of Novel FBPase Inhibitors toward Glucose Reduction” (J Med Chem, 2022)
Active and inactive are the calls of the source. No cut-off for these calls is given here.

How the values were obtained:
[1] = target: T1, Tyrosine-protein kinase JAK3 (Homo sapiens) (UniProt P52333); assay: Inhibition of JAK3 (unknown origin) at 300 uM measured after 40 mins in presence of ATP by luminescence assay relative to control
T1 sequence (whole entry): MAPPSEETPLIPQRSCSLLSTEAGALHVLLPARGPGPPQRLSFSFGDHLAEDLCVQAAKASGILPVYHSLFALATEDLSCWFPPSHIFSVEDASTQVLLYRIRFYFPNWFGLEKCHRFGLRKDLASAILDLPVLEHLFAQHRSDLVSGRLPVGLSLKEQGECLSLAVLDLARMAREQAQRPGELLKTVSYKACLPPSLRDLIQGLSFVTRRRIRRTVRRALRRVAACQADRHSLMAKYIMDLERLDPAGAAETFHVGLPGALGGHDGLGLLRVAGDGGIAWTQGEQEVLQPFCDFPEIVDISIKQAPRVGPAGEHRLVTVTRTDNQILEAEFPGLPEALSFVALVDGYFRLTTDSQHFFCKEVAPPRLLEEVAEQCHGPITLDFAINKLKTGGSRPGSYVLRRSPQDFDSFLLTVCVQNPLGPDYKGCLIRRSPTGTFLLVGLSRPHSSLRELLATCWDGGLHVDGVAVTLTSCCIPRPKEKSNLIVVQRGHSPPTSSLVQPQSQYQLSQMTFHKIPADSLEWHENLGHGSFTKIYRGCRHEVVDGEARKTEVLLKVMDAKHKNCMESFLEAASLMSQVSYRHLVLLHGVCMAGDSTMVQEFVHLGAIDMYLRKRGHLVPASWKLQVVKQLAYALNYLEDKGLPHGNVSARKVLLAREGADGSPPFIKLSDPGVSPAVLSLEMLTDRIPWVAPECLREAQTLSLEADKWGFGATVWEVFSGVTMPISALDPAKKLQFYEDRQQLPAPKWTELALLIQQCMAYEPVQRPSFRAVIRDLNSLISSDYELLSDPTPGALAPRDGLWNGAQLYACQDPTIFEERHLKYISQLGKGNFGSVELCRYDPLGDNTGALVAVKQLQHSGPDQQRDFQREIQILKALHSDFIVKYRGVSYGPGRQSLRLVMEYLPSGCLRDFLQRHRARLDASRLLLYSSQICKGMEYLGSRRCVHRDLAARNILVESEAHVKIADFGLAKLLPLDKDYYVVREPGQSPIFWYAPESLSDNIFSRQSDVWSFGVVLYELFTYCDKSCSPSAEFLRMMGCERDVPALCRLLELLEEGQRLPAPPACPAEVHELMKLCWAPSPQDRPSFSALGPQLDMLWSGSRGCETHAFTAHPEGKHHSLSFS
Method in brief: (§1)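 Kinase reaction (50 μL): 40 mM Tris pH 7.4, 10 mM MgCl2, 0.1 mg/mL BSA, 1 mM DTT, 10 μM ATP, kinase and substrate, with 1% final DMSO. Run 40 min at 30 °C. Residual ATP read by Kinase-Glo Plus luminescence, inversely related to kinase activity.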

[2] = Half life of the compound in buffer; type: physicochemical
Method in brief: (§2)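 Electrophile (20 μmol) incubated at 37 °C either in pH 7.4 buffer, or in DMSO-d6/D2O (5:1), with or without glutathione. Decay followed by 1H NMR kinetics. First-order rate constant kpseudo-1st taken from ln[electrophile] versus time; t1/2 = 0.693/(60×k), in min.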

[3] = Half life of the compound in DMSO; type: physicochemical; method in brief: as §2
[4] = Half life of the compound in GSH; type: physicochemical; conditions: GSH (glutathione); method in brief: as §2
[5] = target: T2, Fructose-1,6-bisphosphatase 1 (Homo sapiens, UniProt P09467); assay: Inhibition of human FBPase expressed Escherichia coli BL21 in by malachite green dye based spectrophotometry
T2 sequence (P09467 whole entry): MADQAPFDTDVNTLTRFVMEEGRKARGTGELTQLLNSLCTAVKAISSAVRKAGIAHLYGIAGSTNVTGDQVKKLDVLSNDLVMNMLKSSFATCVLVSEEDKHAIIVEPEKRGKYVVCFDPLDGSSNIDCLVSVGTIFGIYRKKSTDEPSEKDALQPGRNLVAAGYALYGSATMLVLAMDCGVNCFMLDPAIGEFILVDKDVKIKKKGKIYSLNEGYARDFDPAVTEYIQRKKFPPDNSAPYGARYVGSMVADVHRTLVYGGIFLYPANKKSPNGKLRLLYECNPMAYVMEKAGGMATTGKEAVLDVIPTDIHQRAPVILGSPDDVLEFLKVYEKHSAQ
Method in brief: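 His-tagged human liver FBPase expressed in E. coli BL21(DE3) and purified by Ni affinity. Phosphate released from FBP complexed with ammonium molybdate/malachite green and read at 620 nm against a KH2PO4 standard curve (2−60 μM). Initial rates at saturating substrate, fixed effector and varied inhibitor fitted to the Hill equation for IC50.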

[6] = target: Epidermal growth factor receptor (Homo sapiens) (UniProt P00533); assay: Inhibition of EGFR (unknown origin) at 300 uM measured after 40 mins in presence of ATP by luminescence assay relative to control; method in brief: as §1
Homo sapiens [7] = species: Homo sapiens; assay: Selectivity ratio of IC50 for human FBPase to IC50 for recombinant ALDOA (unknown origin)
Method in brief: (§3)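 Aldolase (ALDOA/B/C) IC50 by NADH-coupled assay: enzyme plus serial compound dilutions, 0.41 mM NADH and TPI in 0.1 M Tris pH 7.4/0.2 M K-acetate, 3 min at 37 °C. Started with FBP and […], A340 read every 30 s for 6 min. Ratios against the FBPase IC50 from malachite green phosphate assay (620 nm).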

Homo sapiens [8] = species: Homo sapiens; assay: Selectivity ratio of IC50 for human FBPase to IC50 for recombinant ALDOB (unknown origin); method in brief: as §3
Homo sapiens [9] = species: Homo sapiens; assay: Selectivity ratio of IC50 for human FBPase to IC50 for recombinant ALDOC (unknown origin); method in brief: as §3
Homo sapiens [10] = species: Homo sapiens; assay: Selectivity ratio of IC50 for human FBPase to IC50 for human GAPDH
Method in brief: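 Recombinant human GAPDH (His-tag, E. coli; 0.1 mg/mL final) preincubated 30 min with compound in 10 mM sodium pyrophosphate pH 8.5 at 37 °C. Started with arsenate, 4 mM NAD+ and 12 mM G3P; A340 at 4 min. Ratio taken against FBPase IC50 from the malachite green phosphate-release assay.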

[11] = target: Tyrosine-protein kinase BTK (Homo sapiens) (UniProt Q06187); assay: Inhibition of BTK (unknown origin) at 300 uM measured after 40 mins in presence of ATP by luminescence assay relative to control; method in brief: as §1
[12] = target: T3, Fructose-1,6-bisphosphatase 1 (Homo sapiens) (UniProt P09467); assay: Binding affinity to ABPP-labeled FBPase (unknown origin) by silver staining based streptavidin blotting; conditions: dose 2-10 µM, DDE = dose-dependent effect
T3 sequence (whole entry): T2 sequence (P09467 whole entry)
Method in brief: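 LO2 cell lysate (2 mg/mL protein, RPMI-1640/10% FBS cultures lysed at 70−80% confluence) or purified FBPase labelled with a series of alkyne probe concentrations, 37 °C, 2 h. CuAAC with 0.5 mM each of biotin-PEG3-azide, ascorbate, THPTA and CuSO4, 37 °C, 1 h. Samples run on 10% SDS-PAGE, then silver staining and streptavidin-HRP blot with ECL detection.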

[13] = target: T3, Fructose-1,6-bisphosphatase 1 (Homo sapiens); assay: Binding affinity to ABPP-labeled FBPase (unknown origin) at 2 to 8 uM by silver staining based streptavidin blotting; conditions: dose 2-8 µM
Method in brief: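 LO2 lysate (2 mg/mL) treated with 2−8 μM alkyne probe, 37 °C, 2 h. Click-biotinylated by CuAAC (0.5 mM reagents, 1 h, 37 °C), resolved by 10% SDS-PAGE. Probed by silver stain and streptavidin-HRP blot; labelled bands near 35 kDa read. 2 μM iodoacetamide alkyne served as the reference.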

[14] = AUCt in 12 hrs fasted ICR mouse at 30 mg/kg, ip measured after 24 hrs by LC-MS/MS analysis; conditions: in vivo
in vivo [15] = conditions: ICR, mouse, ip, 30 mg/kg
in vivo [16] = conditions: ICR, mouse, ip, 30 mg/kg; remark: listed apart in the source
in vivo [17] = conditions: ICR, mouse, ip, 30 mg/kg; remark: listed apart in the source

Chain of Tyrosine-protein kinase BTK (Homo sapiens) (Q06187 whole entry): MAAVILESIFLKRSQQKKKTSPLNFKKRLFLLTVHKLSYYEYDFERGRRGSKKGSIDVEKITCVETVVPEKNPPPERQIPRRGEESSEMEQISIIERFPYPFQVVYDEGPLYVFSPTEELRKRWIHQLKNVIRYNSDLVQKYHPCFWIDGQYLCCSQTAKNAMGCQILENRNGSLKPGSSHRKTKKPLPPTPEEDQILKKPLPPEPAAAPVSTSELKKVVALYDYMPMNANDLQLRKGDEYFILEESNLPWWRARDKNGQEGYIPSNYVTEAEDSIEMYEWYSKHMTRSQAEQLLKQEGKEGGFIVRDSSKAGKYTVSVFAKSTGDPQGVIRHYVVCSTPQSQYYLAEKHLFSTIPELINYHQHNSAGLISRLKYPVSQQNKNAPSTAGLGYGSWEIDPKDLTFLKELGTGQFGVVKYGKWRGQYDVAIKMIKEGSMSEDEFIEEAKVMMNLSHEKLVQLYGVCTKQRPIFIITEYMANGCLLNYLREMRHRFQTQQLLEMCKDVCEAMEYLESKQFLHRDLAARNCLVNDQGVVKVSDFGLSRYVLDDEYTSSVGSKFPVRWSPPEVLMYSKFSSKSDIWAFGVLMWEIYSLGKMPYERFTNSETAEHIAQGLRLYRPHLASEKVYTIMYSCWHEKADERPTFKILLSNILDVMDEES
Chain of Epidermal growth factor receptor (Homo sapiens) (P00533 whole entry): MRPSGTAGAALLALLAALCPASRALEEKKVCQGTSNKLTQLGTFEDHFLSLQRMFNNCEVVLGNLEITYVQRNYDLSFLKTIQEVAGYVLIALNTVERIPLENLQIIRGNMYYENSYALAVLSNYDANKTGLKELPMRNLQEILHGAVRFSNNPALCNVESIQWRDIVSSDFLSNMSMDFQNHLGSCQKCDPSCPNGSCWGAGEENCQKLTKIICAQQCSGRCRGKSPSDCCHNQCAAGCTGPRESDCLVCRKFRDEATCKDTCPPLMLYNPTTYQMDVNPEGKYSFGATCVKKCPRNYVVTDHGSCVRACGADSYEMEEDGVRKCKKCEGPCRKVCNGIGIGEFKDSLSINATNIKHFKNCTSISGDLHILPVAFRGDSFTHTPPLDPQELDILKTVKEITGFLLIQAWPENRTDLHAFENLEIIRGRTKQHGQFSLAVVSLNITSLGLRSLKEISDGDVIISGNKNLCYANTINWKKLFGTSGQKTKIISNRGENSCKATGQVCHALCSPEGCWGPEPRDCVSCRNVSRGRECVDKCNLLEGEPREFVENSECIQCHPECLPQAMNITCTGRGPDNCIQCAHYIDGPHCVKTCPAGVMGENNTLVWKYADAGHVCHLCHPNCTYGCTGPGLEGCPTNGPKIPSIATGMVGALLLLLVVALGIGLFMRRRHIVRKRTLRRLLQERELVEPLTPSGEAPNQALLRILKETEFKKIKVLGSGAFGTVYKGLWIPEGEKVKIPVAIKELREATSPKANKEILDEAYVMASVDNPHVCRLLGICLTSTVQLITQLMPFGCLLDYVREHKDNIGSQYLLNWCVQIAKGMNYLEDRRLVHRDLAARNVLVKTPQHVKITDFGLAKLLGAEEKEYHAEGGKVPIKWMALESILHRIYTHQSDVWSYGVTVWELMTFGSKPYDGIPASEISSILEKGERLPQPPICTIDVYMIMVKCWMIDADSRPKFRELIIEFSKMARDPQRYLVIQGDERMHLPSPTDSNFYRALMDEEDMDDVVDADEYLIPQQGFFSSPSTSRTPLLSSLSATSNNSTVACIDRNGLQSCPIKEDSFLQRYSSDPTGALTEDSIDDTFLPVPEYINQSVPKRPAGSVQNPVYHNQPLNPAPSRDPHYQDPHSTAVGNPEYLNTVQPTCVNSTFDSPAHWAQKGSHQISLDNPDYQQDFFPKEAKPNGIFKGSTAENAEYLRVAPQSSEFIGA

Row | SMILES | half-life [2] [h] | half-life [3] [h] | half-life [4] [h] | further results
1 | CCCNC(=O)N1C(=O)c2ccccc2S1(=O)=O | > 167 | > 167 | 0.775 | IC50 [5]: > 500 µM
2 | O=C(NCc1ccc(C(F)(F)F)cc1)N1C(=O)c2ccccc2S1(=O)=O | > 167 | > 167 | 0.212 | –
3 | O=C(NCC1CCCCC1)N1C(=O)c2ccccc2S1(=O)=O | > 167 | > 167 | 0.963 | IC50 [5]: 16.4 µM
4 | O=C(NCc1ccc(Br)cc1)N1C(=O)c2ccccc2S1(=O)=O | – | – | 0.187 | –
5 | COc1ccc(CNC(=O)N2C(=O)c3ccccc3S2(=O)=O)cc1 | – | – | 0.187 | –
6 | O=C(c1ccccc1)N1Cc2ccccc2S1(=O)=O | > 167 | > 167 | > 167 | –
7 | O=C(NCc1cccs1)N1C(=O)c2ccccc2S1(=O)=O | > 167 | > 167 | 0.365 | –
8 | C#Cc1ccc(CNC(=O)N2C(=O)c3ccccc3S2(=O)=O)cc1 | – | – | – | Activity [12]: Dde; Activity [13]: Active
9 | COc1cccc(CNC(=O)N2C(=O)c3ccccc3S2(=O)=O)c1 | > 167 | > 167 | 0.523 | IC50 [5]: 1.9 µM; Ratio IC50 (Homo sapiens [7]): > 25; Ratio IC50 (Homo sapiens [8]): > 25; Ratio IC50 (Homo sapiens [9]): > 25; Ratio IC50 (Homo sapiens [10]): > 25
10 | O=C1NS(=O)(=O)c2ccccc21 [SACCHARIN] | – | – | – | AUC(0-t) at 12 h [14]: 14000 ng·h/mL; half-life at 12 h (in vivo [15]): 1.11 h; Tmax at 12 h (in vivo [16]): 0.25 h; Cmax at 12 h (in vivo [17]): 29900 ng/mL
11 | O=C(c1ccccc1)N1Cc2ccccc2C1=O | > 167 | > 167 | > 167 | –

More lines, main results first:

Row | half-life [2] [h] | half-life [3] [h] | half-life [4] [h] | SMILES | further results
12 | > 167 | > 167 | 1.12 | COc1ccccc1CNC(=O)N1C(=O)c2ccccc2S1(=O)=O | inhibition [1]: < 50%; IC50 [5]: 1.7 µM; inhibition [6]: < 50%; Ratio IC50 (Homo sapiens [7]): > 25; Ratio IC50 (Homo sapiens [8]): > 25; Ratio IC50 (Homo sapiens [9]): > 25; Ratio IC50 (Homo sapiens [10]): > 25; inhibition [11]: < 50%
13 | > 167 | > 167 | 0.492 | O=C(NCc1cccc(Br)c1)N1C(=O)c2ccccc2S1(=O)=O | –
14 | > 167 | > 167 | 0.253 | O=C(NCc1ccccc1Br)N1C(=O)c2ccccc2S1(=O)=O | –
15 | > 167 | > 0.875 | – | O=C(c1ccccc1)N1C(=O)c2ccccc2S1(=O)=O | –
16 | > 167 | > 167 | 0.395 | O=C(NCc1cccc2ccccc12)N1C(=O)c2ccccc2S1(=O)=O | –
17 | > 167 | 3.04 | – | O=C(Oc1ccccc1)N1C(=O)c2ccccc2S1(=O)=O | –
18 | > 167 | > 167 | 0.187 | O=C(NCc1ccccc1C(F)(F)F)N1C(=O)c2ccccc2S1(=O)=O | –
19 | > 167 | > 167 | 0.598 | O=C(NCc1ccccc1F)N1C(=O)c2ccccc2S1(=O)=O | IC50 [5]: 4.2 µM; Ratio IC50 (Homo sapiens [7]): > 25; Ratio IC50 (Homo sapiens [8]): > 25; Ratio IC50 (Homo sapiens [9]): > 25; Ratio IC50 (Homo sapiens [10]): 16.3
20 | > 167 | > 167 | 0.56 | O=C(NCCc1ccccc1)N1C(=O)c2ccccc2S1(=O)=O | –
21 | > 167 | > 167 | < 0.0167 | O=C(OCc1ccccc1)N1C(=O)c2ccccc2S1(=O)=O | –
22 | > 167 | > 167 | 0.42 | O=C(NCc1ccccc1Cl)N1C(=O)c2ccccc2S1(=O)=O | –
23 | > 167 | 5.78 | – | O=C(CCc1ccccc1)N1C(=O)c2ccccc2S1(=O)=O | –
24 | > 167 | 3.4 | – | O=C(Cc1ccccc1)N1C(=O)c2ccccc2S1(=O)=O | –
25 | > 167 | > 167 | 0.663 | CC(NC(=O)N1C(=O)c2ccccc2S1(=O)=O)c1ccccc1 (stereo not given) | IC50 [5]: 8.7 µM; Ratio IC50 (Homo sapiens [7]): > 25; Ratio IC50 (Homo sapiens [8]): > 25; Ratio IC50 (Homo sapiens [9]): > 25; Ratio IC50 (Homo sapiens [10]): 1.3
26 | > 167 | > 167 | 0.792 | Cc1ccccc1CNC(=O)N1C(=O)c2ccccc2S1(=O)=O | IC50 [5]: 3.6 µM; Ratio IC50 (Homo sapiens [7]): > 25; Ratio IC50 (Homo sapiens [8]): > 25; Ratio IC50 (Homo sapiens [9]): > 25; Ratio IC50 (Homo sapiens [10]): 3.6
